Reference: ChEMBL document CHEMBL2384977, “Synthesis and biological evaluation of novel styryl benzimidazole derivatives as probes for imaging of neurofibrillary tangles in Alzheimer's disease” (Bioorg Med Chem, 2013)
pKd: −log10 of the molar value. The source made the active and inactive calls. No cut-off for these calls is given here.

What was measured:
[1] = biological target: T1, Amyloid-beta precursor protein (Homo sapiens, UniProt P05067); experiment: Binding affinity to amyloid beta (1 to 42) (unknown origin) aggregates assessed as apparent dissociation constant after 30 mins by fluorescence spectroscopic analysis; conditions: read-out: Kd(app)
T1 sequence (P05067 whole entry): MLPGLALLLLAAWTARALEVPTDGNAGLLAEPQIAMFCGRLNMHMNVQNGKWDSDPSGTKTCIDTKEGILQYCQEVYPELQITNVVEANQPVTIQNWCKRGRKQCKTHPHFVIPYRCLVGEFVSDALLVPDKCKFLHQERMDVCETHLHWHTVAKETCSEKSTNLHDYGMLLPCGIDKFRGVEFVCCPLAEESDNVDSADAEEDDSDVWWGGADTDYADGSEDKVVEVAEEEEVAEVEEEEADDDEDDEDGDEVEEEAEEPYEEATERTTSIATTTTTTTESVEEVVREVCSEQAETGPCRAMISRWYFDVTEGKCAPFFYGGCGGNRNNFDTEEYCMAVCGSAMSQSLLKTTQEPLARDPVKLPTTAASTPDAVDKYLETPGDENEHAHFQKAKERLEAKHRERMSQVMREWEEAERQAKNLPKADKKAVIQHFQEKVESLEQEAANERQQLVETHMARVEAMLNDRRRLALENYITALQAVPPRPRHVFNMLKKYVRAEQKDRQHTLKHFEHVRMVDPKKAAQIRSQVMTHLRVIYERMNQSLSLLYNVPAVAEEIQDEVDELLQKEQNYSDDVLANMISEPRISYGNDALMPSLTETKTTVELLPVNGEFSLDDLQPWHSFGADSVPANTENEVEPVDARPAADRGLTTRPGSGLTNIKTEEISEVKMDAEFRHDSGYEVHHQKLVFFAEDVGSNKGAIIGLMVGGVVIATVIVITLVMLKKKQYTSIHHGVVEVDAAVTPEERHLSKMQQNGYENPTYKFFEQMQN
Outline: (§1)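 Tau: human 441-aa tau expressed in E. coli, aggregated at 1 mg/mL in MES buffer pH 6.8 with 0.1 mg/mL heparin, 37 °C for 3 days with shaking. Abeta1-42 aggregated at 0.25 mg/mL in PBS pH 7.4, 37 °C for 42 h with shaking. Aggregates at final 10 µg/mL were incubated with ligand (final 0.02–10 µM) for 30 min at room temperature. Apparent Kd was taken from fluorescence saturation curves at ex 440 nm, em 510 nm (tau) or em 480 nm (Abeta). Mean ± SEM of six independent experiments.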

[2] = biological target: T2, Microtubule-associated protein tau (Homo sapiens, UniProt P10636); experiment: Binding affinity to hyperphosphorylated tau protein in entorhinal cortex of alzheimer disease patient brain at 300 uM after 30 mins by fluorescence microscopic analysis; type: tissue-based
T2 sequence (P10636 whole entry): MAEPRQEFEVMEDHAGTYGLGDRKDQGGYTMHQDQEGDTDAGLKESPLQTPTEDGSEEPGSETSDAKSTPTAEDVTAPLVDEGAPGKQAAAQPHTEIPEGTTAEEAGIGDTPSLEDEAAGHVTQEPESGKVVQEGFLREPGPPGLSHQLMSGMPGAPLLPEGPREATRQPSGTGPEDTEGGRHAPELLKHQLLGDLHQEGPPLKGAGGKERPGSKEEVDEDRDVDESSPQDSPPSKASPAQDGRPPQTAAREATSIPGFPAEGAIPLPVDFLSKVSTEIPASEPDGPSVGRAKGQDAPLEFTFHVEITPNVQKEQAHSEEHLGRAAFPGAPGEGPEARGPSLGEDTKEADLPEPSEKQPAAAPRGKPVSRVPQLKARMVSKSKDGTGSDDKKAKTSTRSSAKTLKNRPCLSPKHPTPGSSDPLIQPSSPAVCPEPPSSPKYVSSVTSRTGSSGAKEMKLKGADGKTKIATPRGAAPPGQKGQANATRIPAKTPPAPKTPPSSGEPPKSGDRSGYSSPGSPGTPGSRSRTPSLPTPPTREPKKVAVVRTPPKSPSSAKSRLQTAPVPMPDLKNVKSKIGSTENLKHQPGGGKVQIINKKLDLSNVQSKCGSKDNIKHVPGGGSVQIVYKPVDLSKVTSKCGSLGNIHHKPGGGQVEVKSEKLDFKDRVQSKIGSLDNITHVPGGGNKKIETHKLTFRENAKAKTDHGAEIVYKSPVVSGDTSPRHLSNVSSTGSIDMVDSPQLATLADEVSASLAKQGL
Outline: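 Deparaffinized entorhinal cortex section from the same AD patient, incubated 30 min with ligand in 50% ethanol, then washed 30 s in ethanol. Imaged by fluorescence microscopy (excitation 450–490 nm, emission 510–560 nm). Spots were matched to Thioflavin S staining of the same patient's section.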

[3] = biological target: T1, Amyloid-beta precursor protein; experiment: Binding affinity to amyloid beta (1 to 42) in alzheimer disease patient brain by immunohistochemical staining analysis; conditions: tested as the 125I-labelled form
Outline: (§2)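 Autoradiography on 6-µm deparaffinized paraffin serial sections from an autopsy-confirmed AD case; control brain section also run. [125I]SBIM-3 (92.5 kBq/100 µL) for 1 h at room temperature, 50% EtOH for 2 h, water wash 30 s, then imaging plate exposure overnight. Labelling was compared with adjacent sections immunostained for phospho-tau (AT8) or Aβ1–42 (BC05).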

[4] = biological target: T2, Microtubule-associated protein tau; experiment: Binding affinity to hyperphosphorylated tau protein in alzheimer disease patient brain by immunohistochemical staining analysis; conditions: tested as the 125I-labelled form; outline: as §2
[5] = biological target: T2, Microtubule-associated protein tau; experiment: Binding affinity to recombinant human tau (441 amino acid residues) aggregates expressed in Escherichia coli assessed as apparent dissociation constant after 30 mins by fluorescence spectroscopic analysis; conditions: read-out: Kd(app); outline: as §1
Homo sapiens = species: Homo sapiens; experiment: Selectivity ratio of Kd(app) for amyloid beta (1 to 42) (unknown origin) aggregates to Kd(app) for recombinant human tau (441 amino acid residues) aggregates
Outline: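 Human 441-aa tau, expressed in E. coli, was aggregated at 1 mg/mL (MES pH 6.8, 0.1 mg/mL heparin, 37 °C, 3 days, shaking). Aβ1–42 was aggregated at 0.25 mg/mL (PBS pH 7.4, 37 °C, 42 h). Aggregates were incubated 30 min at room temperature with ligand, and fluorescence read at ex 440 nm, em 510 nm (tau) or 480 nm (Aβ). Apparent Kd came from saturation curves over six independent experiments, and the ratio is Kd(Aβ)/Kd(tau).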

- pKd [1]: 6.09
- Activity [2]: Active
- Activity [3]: Active
- Activity [4]: Active
- pKd [5]: 6.52
- Selectivity ratio (Homo sapiens): 2.73
Compound: CN(C)c1ccc(/C=C/c2nc3ccc(I)cc3[nH]2)cc1
